Measurements as given in PubChem BioAssay AID624121 (Johns Hopkins Ion Channel Center, 2012).

Biological target: Potassium channel subfamily K member 9 (Homo sapiens) (UniProt Q9NPC2)
Experiment: KCNK9 current inhibition, whole-cell recording, SAR follow-up, manual electrophysiology (AID 624121)
Conditions: HEK293 KCNK9 stable, whole-cell patch clamp current; at 1 µM; active compounds read high
Method in brief: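 Measure: percent current inhibition at -20 mV versus current in 5 mM K+ bath. Test system: inducible KCNK9-expressing HEK293 cell line. Doses: one dose, 1 µM. Signal: whole-cell patch clamp current at -20 mV. Timing: induction 16–24 h pre-recording, 30 s ramp interval.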

Potassium channel subfamily K member 9 (Homo sapiens), sequence (Q9NPC2 whole entry, looked up): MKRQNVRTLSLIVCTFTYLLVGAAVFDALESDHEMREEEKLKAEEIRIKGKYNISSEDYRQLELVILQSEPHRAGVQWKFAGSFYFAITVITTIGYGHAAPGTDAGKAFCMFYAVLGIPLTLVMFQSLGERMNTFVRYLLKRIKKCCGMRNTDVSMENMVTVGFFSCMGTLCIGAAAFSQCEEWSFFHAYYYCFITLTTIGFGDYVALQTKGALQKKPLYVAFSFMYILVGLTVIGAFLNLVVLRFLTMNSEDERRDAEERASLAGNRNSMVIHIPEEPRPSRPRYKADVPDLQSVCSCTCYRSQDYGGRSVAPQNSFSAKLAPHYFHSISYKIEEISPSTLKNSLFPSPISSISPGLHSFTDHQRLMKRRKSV

inhibition: 55.2%
SMILES: C[C@@H]([C@@H]1CC2CC[C@H]1C2)n1c(-c2ccco2)n[nH]c1=S
